{"data": "Results pooled from the literature", "ache": "Acetylcholinesterase (ache, Electrophorus electricus, UniProt O42275)", "Chrna7": "Neuronal acetylcholine receptor subunit alpha-7 (Chrna7, Rattus norvegicus, UniProt Q05941)", "note": "Each line is one published result; the experiments were not run side by side."}
{"SMILES": "CCCCCCCCCC(=O)N[C@@H](CCCN=C(N)N)C(=O)N[C@H](C(=O)N[C@@H](CCCCN)C(=O)N[C@@H](CCCN=C(N)N)C(=O)CCl)C(C)C", "target": "Furin (FURIN, Homo sapiens, UniProt P09958)", "observed": "enzyme activity", "mode": "inhibitor", "IC50 [µM]": 0.00134}
{"SMILES": "CNC(=O)c1ccc(-c2cnn3ccc(C(=O)N(C)c4ccc(Cl)c(C(=O)OC)c4)cc23)cc1", "target": "Tyrosine-protein kinase receptor UFO (AXL, Homo sapiens, UniProt P30530)", "observed": "enzyme activity", "mode": "inhibitor", "IC50 [µM]": "> 30"}
{"SMILES": "CC(C)C[C@H](NC(=O)[C@H]1O[C@@H]1C(=O)O)C(=O)NCCCCN=C(N)N", "target": "Pro-cathepsin H (Homo sapiens, UniProt P09668)", "observed": "enzyme activity", "mode": "inhibitor", "IC50 [µM]": 0.025}
{"SMILES": "C#CCN(C)CCCCCCCCOc1cccc(CN(C)c2c3c(nc4ccc(C)cc24)CCCC3)c1", "target": "ache", "observed": "enzyme activity", "mode": "inhibitor", "technique": "Ellman", "IC50 [µM]": 32.2}
{"SMILES": "COc1ccc2c3c([nH]c2c1)CCN(C)CC3", "target": "Chrna7", "observed": "ion current", "mode": "antagonist", "technique": "two-electrode voltage clamp", "setting": "oocytes", "IC50 [µM]": 10.2}
{"SMILES": "CNC(=O)c1ccc(-c2cnn3ccc(C(=O)N(C)c4ccc(Cl)c(C(=O)O)c4)cc23)cc1", "target": "Ephrin type-A receptor 4 (EPHA4, Homo sapiens, UniProt P54764)", "observed": "enzyme activity", "mode": "inhibitor", "IC50 [µM]": "> 30"}
{"SMILES": "COc1ccc2[nH]c3c(c2c1)CCN(C)CC3", "target": "Chrna7", "observed": "ion current", "mode": "antagonist", "technique": "two-electrode voltage clamp", "setting": "oocytes", "IC50 [µM]": 11.4}
{"SMILES": "C#CCN(C)CCCOc1cccc(CN(C)c2c3c(nc4ccc(C)cc24)CCCC3)c1", "target": "ache", "observed": "enzyme activity", "mode": "inhibitor", "technique": "Ellman", "IC50 [µM]": 5.36}
